Activity calls are given as the source filed them. The rule behind the calls is not given here. Residues, ends and D or L forms follow the SMILES beside them.
Columns and labels:
[1] = target: Proteasome subunit beta type-6 (Homo sapiens) (UniProt P28072); experiment: Positive allosteric modulation of latent human erythrocytes 20S proteasome caspase like activity at 10 uM using Z-LLE-AMC as substrate measured every 1 min up to 60 mins by fluorescence assay relative to control
[2] = target: T1, Proteasome Macropain subunit MB1 (Homo sapiens) (UniProt P28074); experiment: Stimulation of 20S proteasome chymotrypsin like activity in human primary fibroblasts preincubated for 24 hrs followed by Suc-LLVY-AMC substrate addition and measured at 2 mins interval up to 60 mins by fluorescence assay
T1 sequence (whole entry): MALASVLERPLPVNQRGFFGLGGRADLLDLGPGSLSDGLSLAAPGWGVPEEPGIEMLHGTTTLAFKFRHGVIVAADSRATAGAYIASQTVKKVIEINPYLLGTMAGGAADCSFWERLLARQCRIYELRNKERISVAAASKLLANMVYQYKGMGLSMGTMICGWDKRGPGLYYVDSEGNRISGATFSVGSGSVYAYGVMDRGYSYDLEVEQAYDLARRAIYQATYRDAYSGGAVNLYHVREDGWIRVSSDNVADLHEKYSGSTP
Summary of the method: (§1)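 Fibroblasts (GM04390, 3% O2, 37 °C) exposed to 0.1–20 μM peptide or DMSO for 24 h after Optimem switch. Cells scraped, lysed in 50 mM Tris/HCl pH 7.4, 5 mM MgCl2, 1 mM DTT by mechanical lysis and freeze fractionation. Bradford-normalised lysate (1 μg in 100 μL) incubated with 50 μM Suc-LLVY-AMC; fluorescence ex 370/em 460 nm.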

[3] = target: T2, 20S proteasome (Homo sapiens) (UniProt P49721+P20618+P28074+P28062+P28065+P28072+P25786+P25787+P25788+P25789+P28066+P60900+O14818+Q8TAA3+P40306+A5LHX3+P49720+P28070+Q99436); experiment: Positive allosteric modulation of SDS-activated human erythrocytes 20S proteasome assessed as increase in human alpha-synuclein degradation at 10 uM after 1 hr by SDS-PAGE analysis
[4] = target: T2, 20S proteasome (Homo sapiens); experiment: Effect on alpha-face conformations of latent human erythrocytes 20S proteasome assessed as intermediate state conformation at 1 uM by atomic force microscopic method (reference value: 22%)
[5] = target: T2, 20S proteasome (Homo sapiens); experiment: Positive allosteric modulation of SDS-activated human erythrocytes 20S proteasome assessed as increase in yeast enolase degradation at 1 uM after 4 hr by SDS-PAGE analysis relative to control
[6] = target: T2, 20S proteasome (Homo sapiens); experiment: Effect on alpha-face conformations of latent human erythrocytes 20S proteasome assessed as open state conformation at 1 uM by atomic force microscopic method (reference value: 7%)
[7] = target: T1, Proteasome Macropain subunit MB1 (Homo sapiens); experiment: Positive allosteric modulation of 1 uM Rpt5-activated human erythrocytes 20S proteasome chymotrypsin like activity up to 10 uM using Suc-LLVY-AMC as substrate measured every 1 min up to 60 mins by fluorescence assay
[8] = target: T1, Proteasome Macropain subunit MB1 (Homo sapiens); experiment: Negative allosteric modulation of SDS-activated human erythrocytes 20S proteasome chymotrypsin like activity up to 10 uM using LFP as substrate measured every 2 mins up to 60 mins by fluorescence assay
[9] = target: T1, Proteasome Macropain subunit MB1 (Homo sapiens); experiment: Positive allosteric modulation of latent human erythrocytes 20S proteasome chymotrypsin like activity at 25 uM using LFP as substrate measured every 2 mins up to 60 mins by fluorescence assay relative to control
[10] = target: T1, Proteasome Macropain subunit MB1 (Homo sapiens); experiment: Positive allosteric modulation of latent human erythrocytes 20S proteasome chymotrypsin like activity using LFP as substrate measured every 2 mins up to 60 mins by fluorescence assay
[11] = target: T3, Proteasome component C5 (Homo sapiens) (UniProt P20618); experiment: Positive allosteric modulation of latent human erythrocytes 20S proteasome caspase like activity at 10 uM measured every 1 min up to 60 mins by fluorescence assay relative to control
T3 sequence (whole entry): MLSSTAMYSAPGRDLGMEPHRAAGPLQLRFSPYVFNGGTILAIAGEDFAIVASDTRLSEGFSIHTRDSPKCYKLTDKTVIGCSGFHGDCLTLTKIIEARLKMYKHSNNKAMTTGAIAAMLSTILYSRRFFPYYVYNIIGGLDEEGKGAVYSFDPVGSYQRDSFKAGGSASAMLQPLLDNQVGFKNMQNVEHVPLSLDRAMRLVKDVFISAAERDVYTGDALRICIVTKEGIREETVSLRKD

[12] = target: T2, 20S proteasome (Homo sapiens); experiment: Positive allosteric modulation of SDS-activated human erythrocytes 20S proteasome assessed as increase in yeast enolase degradation at 10 uM after 4 hr by SDS-PAGE analysis
[13] = target: T1, Proteasome Macropain subunit MB1 (Homo sapiens); experiment: Negative allosteric modulation of 10 uM Rpt5-activated human erythrocytes 20S proteasome chymotrypsin like activity up to 10 uM using Suc-LLVY-AMC as substrate measured every 1 min up to 60 mins by fluorescence assay
[14] = target: T1, Proteasome Macropain subunit MB1 (Homo sapiens); experiment: Positive allosteric modulation of latent human erythrocytes 20S proteasome chymotrypsin like activity at 25 uM using Suc-LLVY-AMC as substrate measured every 2 mins up to 60 mins by fluorescence assay relative to control
[15] = target: T2, 20S proteasome (Homo sapiens); experiment: Negative allosteric modulation of SDS-activated human erythrocytes 20S proteasome assessed as reduction in human alpha-synuclein degradation at 1 uM after 1 hr by SDS-PAGE analysis
Summary of the method: (§2)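 Human α-synuclein or yeast enolase digested by human 20S activated with 0.01% SDS (20S:substrate 1:100 pmol α-syn, 1:10 pmol enolase) in 20 mM HEPES pH 7.4 at 37 °C for 1 h (α-syn) or 4 h (enolase). DMSO at or below 0.05%. SDS–PAGE (12% or 10%) with Coomassie staining; remaining substrate densitometry as percent of control; at least three experiments, mean ± SEM.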

[16] = target: T1, Proteasome Macropain subunit MB1 (Homo sapiens); experiment: Stimulation of 20S proteasome chymotrypsin like activity in human primary fibroblasts at 10 uM preincubated for 24 hrs followed by Suc-LLVY-AMC substrate addition and measured at 2 mins interval up to 60 mins by fluorescence assay relative to control
Summary of the method: as §1

[17] = target: T2, 20S proteasome (Homo sapiens); experiment: Negative allosteric modulation of SDS-activated human erythrocytes 20S proteasome assessed as reduction in yeast enolase degradation at 1 uM after 4 hr by SDS-PAGE analysis
[18] = target: T2, 20S proteasome (Homo sapiens); experiment: Negative allosteric modulation of SDS-activated human erythrocytes 20S proteasome assessed as reduction in yeast enolase degradation at 10 uM after 4 hr by SDS-PAGE analysis
[19] = target: T3, Proteasome component C5 (Homo sapiens); experiment: Negative allosteric modulation of SDS-activated human erythrocytes 20S proteasome caspase like activity at lower concentration using Z-LLE-AMC as substrate measured every 2 mins up to 60 mins by fluorescence assay
[20] = target: T2, 20S proteasome (Homo sapiens); experiment: Negative allosteric modulation of SDS-activated human erythrocytes 20S proteasome assessed as reduction in human alpha-synuclein degradation at 10 uM after 1 hr by SDS-PAGE analysis
Summary of the method: as §2

[21] = target: T1, Proteasome Macropain subunit MB1 (Homo sapiens); experiment: Positive allosteric modulation of latent human erythrocytes 20S proteasome chymotrypsin like activity up to 10 uM using LFP as substrate measured every 2 mins up to 60 mins by fluorescence assay
[22] = target: T2, 20S proteasome (Homo sapiens); experiment: Effect on alpha-face conformations of latent human erythrocytes 20S proteasome assessed as closed state conformation at 1 uM by atomic force microscopic method (reference value: 70%)
[23] = target: T2, 20S proteasome (Homo sapiens); experiment: Effect on alpha-face conformations of latent human erythrocytes 20S proteasome assessed as open state conformation at 10 uM by atomic force microscopic method (reference value: 7%)
[24] = target: T1, Proteasome Macropain subunit MB1 (Homo sapiens); experiment: Positive allosteric modulation of latent human erythrocytes 20S proteasome chymotrypsin like activity up to 10 uM using LFP as substrate measured every 2 mins up to 60 mins by fluorescence assay
[25] = target: Proteasome Macropain subunit (Homo sapiens) (UniProt P49721); experiment: Negative allosteric modulation of SDS-activated human erythrocytes 20S proteasome trypsin like activity at 10 uM using Boc-LRR-AMC as substrate measured every 2 mins up to 60 mins by fluorescence assay
[26] = target: T2, 20S proteasome (Homo sapiens); experiment: Effect on alpha-face conformations of latent human erythrocytes 20S proteasome assessed as closed state conformation at 10 uM by atomic force microscopic method (reference value: 70%)
[27] = target: T2, 20S proteasome (Homo sapiens); experiment: Effect on alpha-face conformations of latent human erythrocytes 20S proteasome assessed as intermediate state conformation at 10 uM by atomic force microscopic method (reference value: 22%)
[28] = target: T1, Proteasome Macropain subunit MB1 (Homo sapiens); experiment: Negative allosteric modulation of SDS-activated human erythrocytes 20S proteasome chymotrypsin like activity using Suc-LLVY-AMC as substrate measured every 2 mins up to 60 mins by fluorescence assay
Summary of the method: (§3)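 1.4 nM CP (0.001 mg/mL) in 50 mM Tris-HCl pH 8.0, activated with 0.005% SDS where stated, otherwise latent. Suc-LLVY-AMC at 100 μM final. AMC fluorescence read every 2 min up to 60 min at 37 °C. Activity relative to DMSO-treated enzyme, from at least three independent replicates. Peptide stocks 10 mM in DMSO.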

[29] = target: T1, Proteasome Macropain subunit MB1 (Homo sapiens); experiment: Positive allosteric modulation of latent human erythrocytes 20S proteasome chymotrypsin like activity up to 10 uM using Suc-LLVY-AMC as substrate measured every 2 mins up to 60 mins by fluorescence assay
Summary of the method: as §3

[30] = target: T1, Proteasome Macropain subunit MB1 (Homo sapiens); experiment: Positive allosteric modulation of latent human erythrocytes 20S proteasome chymotrypsin like activity at 5 uM using Suc-LLVY-AMC as substrate measured every 2 mins up to 60 mins by fluorescence assay relative to control

Proteasome Macropain subunit (Homo sapiens), sequence (P49721 whole entry): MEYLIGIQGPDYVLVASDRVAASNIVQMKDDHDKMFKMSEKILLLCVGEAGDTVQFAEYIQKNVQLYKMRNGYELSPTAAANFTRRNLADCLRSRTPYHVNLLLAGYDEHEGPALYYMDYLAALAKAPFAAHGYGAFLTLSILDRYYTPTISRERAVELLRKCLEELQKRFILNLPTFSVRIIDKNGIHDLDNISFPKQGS
Proteasome subunit beta type-6 (Homo sapiens), sequence (P28072 whole entry, looked up): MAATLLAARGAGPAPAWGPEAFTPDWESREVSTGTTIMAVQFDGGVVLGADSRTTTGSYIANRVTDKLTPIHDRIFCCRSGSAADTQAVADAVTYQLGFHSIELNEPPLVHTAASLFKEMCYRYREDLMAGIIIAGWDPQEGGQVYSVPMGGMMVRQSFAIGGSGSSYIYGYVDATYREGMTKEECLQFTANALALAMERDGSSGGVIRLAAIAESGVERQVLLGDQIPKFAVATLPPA

Compound	Activity [6] [%]	Activity [8]	Activity [15]	Activity [17]	Activity [18]	Activity [19]	Activity [20]	Activity [21]	Activity [24]	Activity [25]	also measured
C[C@H](NC(=O)[C@H](Cc1ccc(O)cc1)NC(=O)[C@H](Cc1ccc(O)cc1)NC(=O)[C@@H]1CCCN1C(=O)[C@@H]1CCCN1C(=O)[C@@H]1CCCN1C(=O)[C@@H]1CCCN1C(=O)[C@H](CCCNC(=N)N)NC(=O)[C@H](CCCNC(=N)N)NC(=O)[C@@H](N)CCCNC(=N)N)C(=O)O (H-RRRPPPPYYA-OH)	18	inactive	inactive	–	–	–	–	–	–	–	fold change (FC) [1]: 5 to 7; Activity [2]: Dose-dependent effect; Activity [3]: Active; Activity [4]: 36%; fold change (FC) [5]: > 2; fold change (FC) [7]: 2; fold change (FC) [9]: 14; Activity [10]: Dose-dependent effect; fold change (FC) [11]: 5 to 7; Activity [12]: Active; Activity [13]: inactive; fold change (FC) [14]: < 7; fold change (FC) [16]: 3
CC(C)C[C@H](NC(=O)[C@H](Cc1ccc(O)cc1)NC(=O)[C@@H]1CCCN1C(=O)[C@@H]1CCCN1C(=O)[C@H](CCCNC(=N)N)NC(=O)[C@@H]1CCCN1C(=O)[C@H](CCCNC(=N)N)NC(=O)[C@H](CCCNC(=N)N)NC(=O)[C@@H](N)CCCNC(=N)N)C(=O)N1CCC[C@H]1C(=O)N[C@@H](CCCNC(=N)N)C(=O)N[C@@H](Cc1c[nH]c2ccccc12)C(=O)NCC(=O)O (H-RRRPRPPYLPRWG-OH)	< 3	Active	Active	Active	Active	Active	Active	inactive	inactive	Active	Activity [22]: 73%; Activity [23]: 18%; Activity [26]: 57%; Activity [27]: 25%; Activity [28]: Dose-dependent effect; Activity [29]: inactive
CC(C)C[C@H](NC(=O)[C@H](Cc1ccc(O)cc1)NC(=O)[C@H](CCCNC(=N)N)NC(=O)[C@H](CCCNC(=N)N)NC(=O)[C@@H](N)CCCNC(=N)N)C(=O)N1CCC[C@H]1C(=O)N[C@@H](CCCNC(=N)N)C(=O)N[C@@H](Cc1c[nH]c2ccccc12)C(=O)NCC(N)=O (H-RRRYLPRWG-NH2)	–	Active	–	inactive	inactive	Active	Active	inactive	inactive	Active	fold change (FC) [30]: 2
